Source: ChEMBL document CHEMBL4613270, “Structure-Activity Relationship Study Enables the Discovery of a Novel Berberine Analogue as the RXRα Activator to Inhibit Colon Cancer” (J Med Chem, 2020)
pIC50: −log10 of the molar value. Active and inactive are the calls of the source. The calls are words filed in the database; no cut-off is given here.

Columns and labels:
[1] = target: T1, Retinoic acid receptor RXR-alpha (Homo sapiens) (UniProt P19793); test: Activation of RXRalpha in human KM12C cells assessed as increase in p21 (WAF1/CIP1) protein expression at 25 to 50 uM incubated for 15 hrs by Western blot analysis; assay type: cell-based
T1 sequence (whole entry): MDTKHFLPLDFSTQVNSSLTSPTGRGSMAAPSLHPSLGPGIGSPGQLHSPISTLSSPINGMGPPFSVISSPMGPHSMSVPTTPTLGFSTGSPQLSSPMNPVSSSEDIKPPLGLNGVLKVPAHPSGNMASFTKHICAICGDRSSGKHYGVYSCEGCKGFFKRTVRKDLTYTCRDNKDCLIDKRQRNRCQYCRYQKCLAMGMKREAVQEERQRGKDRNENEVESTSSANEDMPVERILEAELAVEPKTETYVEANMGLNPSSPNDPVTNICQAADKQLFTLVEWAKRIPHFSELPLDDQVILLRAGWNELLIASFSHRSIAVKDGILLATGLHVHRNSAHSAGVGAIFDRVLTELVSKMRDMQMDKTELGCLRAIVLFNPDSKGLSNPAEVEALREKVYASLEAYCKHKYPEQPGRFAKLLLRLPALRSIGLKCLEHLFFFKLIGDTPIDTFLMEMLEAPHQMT

[2] = Toxicity in BALB/c mouse xenografted with human KM12C cells assessed as effect on biochemical parameter by measuring urea […] level at 100 mg/kg, ig dosed daily for 15 days by automatic chemistry analyzer based analysis (reference value: 8.21 +/- 0.26 mmol/L); assay type: organism-based; settings: in vivo, po, 360 h
[3] = target: T1, Retinoic acid receptor RXR-alpha (Homo sapiens); test: Activation of RXRalpha (unknown origin) expressed in human HCT116 cells co-expressing beta-catenin assessed as induction of RXRalpha interaction with beta-catenin at 30 to 60 uM incubated for 15 hrs by mammalian two-hybrid assay; assay type: cell-based; settings: HCT-116
How it was run: (§1)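 Mammalian two-hybrid: cells co-transfected by lipofection with pBIND-β-catenin/S33Y plus pACT-RXRα (RXRα–β-catenin) or pACT-c-Cbl (β-catenin–c-Cbl); 20 h after transfection, compound added for 15 h; cells lysed in passive lysis buffer, 4 °C, 1 h; firefly and Renilla luciferase read by dual-luciferase kit.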

[4] = target: T1, Retinoic acid receptor RXR-alpha (Homo sapiens); test: Activation of RXRalpha in human SW620 cells assessed as reduction in Cdc2 protein expression at 40 to 80 uM incubated for 15 hrs by Western blot analysis; assay type: cell-based; settings: SW-620
[5] = target: T1, Retinoic acid receptor RXR-alpha (Homo sapiens); test: In-vivo activation of RXRalpha in BALB/c mouse xenografted with human KM12C cells assessed as reduction in Cdc2 protein expression at 100 mg/kg, ig dosed daily for 15 days by Western blot analysis; assay type: functional, organism-based
How it was run: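 KM12C cells (1×10^6 per mouse in 100 μL HBSS) injected subcutaneously into both flanks of nude mice; after seven days, randomized to three groups, dosed intragastrically once daily for 15 days with vehicle (CMC-Na) or 100 mg/kg compound; mice euthanized and tumors removed for analysis.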

[6] = Cmax in Sprague-Dawley rat at 100 mg/kg, ig measured after 0.083 to 36 hrs by LC-MS/MS analysis; assay type: ADME, organism-based; parameters: dose 100 mg/kg, route intragastric; settings: in vivo, po
How it was run: (§2)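 SD rats (200 ± 20 g) randomized to three groups; single intragastric dose of 100 mg/kg or vehicle (0.5% CMC-Na). Tail-vein blood (0.5 mL) drawn at 0.083, 0.25, 0.5, 1, 2, 4, 8, 12, 24 and 36 h. Plasma separated by centrifugation at 2000 rpm for 10 min, frozen at -80 °C, then quantified by LC-MS/MS.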

[7] = target: T1, Retinoic acid receptor RXR-alpha (Homo sapiens); test: In-vivo activation of RXRalpha in BALB/c mouse xenografted with human KM12C cells assessed as effect on PCNA protein expression at 100 mg/kg, ig dosed daily for 15 days by immunohistochemistry analysis; assay type: functional, organism-based
[8] = target: T1, Retinoic acid receptor RXR-alpha (Homo sapiens); test: Activation of RXRalpha in human HCT116 cells assessed as reduction in Cdc2 mRNA expression at 30 to 60 uM incubated for 15 hrs by real-time PCR analysis; assay type: cell-based; settings: HCT-116
[9] = target: T1, Retinoic acid receptor RXR-alpha (Homo sapiens); test: Activation of RXRalpha in human SW620 cells assessed as inhibition of Wnt/beta-catenin-dependent transcriptional activity at 40 to 80 uM incubated for 15 hrs by TOP/FOP luciferase assay; assay type: cell-based; settings: SW-620
How it was run: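 TOP/FOP reporter: cells co-transfected by lipofection with pRL-TK plus TOPflash or FOPflash; compound added 20 h after transfection for 15 h; passive lysis at 4 °C, 1 h; firefly and Renilla luciferase measured by dual-luciferase assay.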

KM12C [10] = test: Antitumor activity against human KM12C cells xenografted in BALB/c mouse assessed as inhibition of tumor growth at 100 mg/kg, ig dosed daily for 15 days relative to control; assay type: functional; settings: po, 360 h, read-out: TGI
How it was run: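 Nude mice received subcutaneous injections of KM12C cells (1×10⁶ in 100 μL HBSS) into both flanks. After seven days, tumour-bearing mice (80–200 mm³) were randomized into three groups. Daily intragastric dosing at 100 mg/kg, or CMC-Na vehicle, for 15 days. Tumours then excised and weighed; inhibition rate calculated versus vehicle.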

[11] = target: T1, Retinoic acid receptor RXR-alpha (Homo sapiens); test: Activation of RXRalpha (unknown origin) expressed in human HCT116 cells co-expressing beta-catenin and c-Cbl assessed as induction of beta-caten interaction with c-Cbl at 30 to 60 uM incubated for 15 hrs by mammalian two-hybrid assay; assay type: cell-based; settings: HCT-116; how it was run: as §1
KM12C [12] = test: Activation of RXRalpha R371S mutant LBD (unknown origin) expressed in human KM12C cells at 50 uM incubated for 15 hrs by luciferase reporter gene assay; assay type: cell-based
How it was run: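 KM12C cells co-transfected with pG5luc and pBIND-RXRα-LBD (wild type or mutants) using Lipofectamine 2000. Twenty hours after transfection, compound added at 50 μM for 15 h. Cells lysed in passive lysis buffer (4 °C, 1 h), then firefly and Renilla luciferase read by dual-luciferase assay. Basal level normalized to 1.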

[13] = AUC (0 to t) in Sprague-Dawley rat at 100 mg/kg, ig measured after 0.083 to 36 hrs by LC-MS/MS analysis; assay type: ADME, organism-based; parameters: time upper 36 hr, time lower 0.083 hr, dose 100 mg/kg, route intragastric; settings: in vivo, po; how it was run: as §2
[14] = target: T1, Retinoic acid receptor RXR-alpha (Homo sapiens); test: In-vivo activation of RXRalpha in BALB/c mouse xenografted with human KM12C cells assessed as increase in p21 (WAF1/CIP) protein expression at 100 mg/kg, ig dosed daily for 15 days by immunohistochemistry analysis; assay type: functional, organism-based
[15] = target: T1, Retinoic acid receptor RXR-alpha (Homo sapiens); test: Activation of RXRalpha in human SW620 cells assessed as reduction in c-Myc mRNA expression at 40 to 80 uM incubated for 15 hrs by real-time PCR analysis; assay type: cell-based; settings: SW-620
[16] = target: T1, Retinoic acid receptor RXR-alpha (Homo sapiens); test: Activation of RXRalpha in human HCT116 cells assessed as reduction in Cdc2 protein expression at 30 to 60 uM incubated for 15 hrs by Western blot analysis; assay type: cell-based; settings: HCT-116
[17] = target: T1, Retinoic acid receptor RXR-alpha (Homo sapiens); test: In-vivo activation of RXRalpha in BALB/c mouse xenografted with human KM12C cells assessed as effect on Ki67 protein expression at 100 mg/kg, ig dosed daily for 15 days by immunohistochemistry analysis; assay type: functional, organism-based
KM12C [18] = test: Inhibition of cell proliferation of human KM12C cells incubated for 15 hrs by MTT assay; assay type: functional, cell-based
How it was run: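 Cells plated at 1×10⁴ per well, incubated overnight at 37 °C, then exposed to a concentration series for 15 h. MTT (5 mg/mL stock) added for 4 h at 37 °C. Formazan dissolved in DMSO and absorbance read at 570 nm. IC50 derived from the dose-response curve.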

| SMILES | Activity [1] | Activity [2] [mmol/L] | Activity [3] | Activity [4] | Activity [5] | Cmax ([6]; Sprague-Dawley, read-out: Cmax) [ng/mL] | Activity [7] | Activity [8] | Activity [9] | inhibition in vivo at 100 mg/kg (KM12C [10]) [%] | Activity [11] | Activity (KM12C [12]) | AUC(0-t) [13] [ng·h/mL] | Activity [14] | Activity [15] | Activity [16] | Activity [17] | pIC50 (KM12C [18]) | Cmax [6] [ng/mL] |
| --- | --- | --- | --- | --- | --- | --- | --- | --- | --- | --- | --- | --- | --- | --- | --- | --- | --- | --- | --- |
| COc1ccc2c(c1)CC[n+]1cc3c(OC)cccc3cc1-2.[Cl-] | Active | 8.39 | Active | Active | Active | 486 | Active | Active | Active | 69.1 | Active | inactive | 2100 | Active | Active | Active | Active | 4.51 | – |
| COc1ccc2cc3[n+](cc2c1OC)CCc1cc2c(cc1-3)OCO2.[Cl-] [BERBERINE CHLORIDE] | Active | 8.08 | Active | Active | Active | – | Active | Active | Active | 33.6 | Active | inactive | 99 | Active | Active | Active | Active | 4.12 | 2.893 |
